Activity calls are given as the source filed them. No cut-off for these calls is given here.
Experiments:
[1] = target: T1, Epidermal growth factor receptor (Homo sapiens, UniProt P00533); assay: Inhibition of EGFR after 1.5 hr by FRET assay
[2] = Antiproliferative activity against human HL7702 cells expressing wilt type EGFR after 72 hrs by MTS assay; conditions: L02, 72 h
[3] = target: T2, Epidermal growth factor receptor (Homo sapiens, UniProt P00533, L858R/T790M); assay: Inhibition of EGFR L858R/T790M mutant after 1.5 hr by FRET assay; format: protein assay
[4] = target: T3, Epidermal growth factor receptor (Homo sapiens, UniProt P00533, L861Q); assay: Inhibition of EGFR L861Q mutant after 1.5 hr by FRET assay; format: protein assay
[5] = target: T4, Epidermal growth factor receptor (Homo sapiens, UniProt P00533, L858R); assay: Inhibition of EGFR L858R mutant after 1.5 hr by FRET assay; format: protein assay
[6] = target: T5, Epidermal growth factor receptor (Homo sapiens, UniProt P00533, T790M); assay: Inhibition of EGFR T790M mutant after 1.5 hr by FRET assay; format: protein assay
[7] = test system: A549; assay: Antiproliferative activity against human A549 cells expressing wild type EGFR coexpressing k-Ras mutant after 72 hrs by MTS assay; conditions: A549, 72 h
[8] = test system: NCI-H1975; assay: cells; conditions: Homo sapiens, NCI-H1975, 72 h
[9] = cells; conditions: Homo sapiens, HCC827, 72 h
[10] = test system: A-431; assay: Antiproliferative activity against human A431 cells overexpressing EGFR after 72 hrs by MTS assay; conditions: A-431, 72 h
[11] = test system: NCI-H1975; assay: Induction of Cell cycle arrest in human NCI-H1975 cells harboring EGFR L858R/T790M mutant assessed as G1 phase cells after 24 hrs by flow cytometry assay; format: functional, cell-based
Method in brief: (§1)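 Cells in six-well plates serum-starved 24 h to synchronize in G0−G1, then treated at indicated concentrations for 24 h. Lightly trypsinized and cell-cycle distribution analysed by flow cytometry.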

[12] = test system: HCC827; assay: Induction of Cell cycle arrest in human HCC827 cells harboring EGFR del E746-A750 mutant assessed as G1 phase cells after 24 hrs by flow cytometry assay; format: functional, cell-based; method in brief: as §1
[13] = target: Cytoplasmic tyrosine-protein kinase BMX (Homo sapiens) (UniProt P51813); assay: Binding affinity to BMX
Method in brief: (§2)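 Ambit KINOMEscan binding assay. Binding for 1 h at r.t. Unbound kinase captured on immobilized affinity ligand and quantified by qPCR.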

[14] = target: Activated CDC42 kinase 1 (Homo sapiens) (UniProt Q07912); assay: Binding affinity to TNK2; method in brief: as §2
[15] = test system: NCI-H1975; assay: Induction of apoptosis in human NCI-H1975 cells harboring EGFR L858R/T790M mutant after 48 hrs by flow cytometry assay
[16] = target: Mitogen-activated protein kinase kinase kinase 15 (Homo sapiens) (UniProt Q6ZN16); assay: Binding affinity to MAP3K15; method in brief: as §2
[17] = target: Tyrosine-protein kinase Lck (Homo sapiens) (UniProt P06239); assay: Binding affinity to LCK; method in brief: as §2
[18] = test system: NCI-H1975; assay: Antiproliferative activity against human NCI-H1975 cells harboring EGFR L858R/T790M mutant assessed as inhibition of colony formation after 9 days by crystal violet staining; format: functional, cell-based
Method in brief: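 H1975 cells seeded at 500 cells per 6-cm dish and grown 24 h, then treated at 0.1 to 10 nM. Medium with compound replaced every 3 days. After 9 days, fixed with 4% formaldehyde and stained with 0.2% crystal violet.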

[19] = Cytotoxicity against human HLF1 cells after 72 hrs by MTS assay; format: cell-based; conditions: hlf1, 72 h
Method in brief: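 MTS proliferation read-out at 490 nm after 72 h exposure, cell number set to give absorbance 1.3−2.2. Six concentrations, 0.1 nM to 10 μM, at least six parallels each, repeated at least four times. IC50 from nonlinear sigmoidal dose−response fit.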

[20] = target: Tyrosine-protein kinase Tec (Homo sapiens) (UniProt P42680); assay: Binding affinity to TEC; method in brief: as §2
[21] = test system: HCC827; assay: Induction of apoptosis in human HCC827 cells harboring EGFR del E746-A750 mutant after 48 hrs by flow cytometry assay
[22] = target: Tyrosine-protein kinase JAK3 (Homo sapiens) (UniProt P52333); assay: Binding affinity to JAK3; method in brief: as §2
[23] = target: Platelet-derived growth factor receptor beta (Homo sapiens) (UniProt P09619); assay: Binding affinity to PDGFRbeta; method in brief: as §2
[24] = test system: Mast/stem cell growth factor receptor Kit (Homo sapiens), P10721 [V559D]; assay: Binding affinity to KIT V559D mutant; method in brief: as §2
[25] = target: T2, Epidermal growth factor receptor; assay: Binding affinity to EGFR L858R/T790M mutant
[26] = target: T3, Epidermal growth factor receptor; assay: Binding affinity to EGFR L861Q mutant
[27] = target: T4, Epidermal growth factor receptor; assay: Binding affinity to EGFR L858R mutant
[28] = target: T1, Epidermal growth factor receptor; assay: Binding affinity to EGFR
[29] = target: T5, Epidermal growth factor receptor; assay: Binding affinity to EGFR T790M mutant

T2 sequence (P00533 25-1210 T790M/L858R limits assumed): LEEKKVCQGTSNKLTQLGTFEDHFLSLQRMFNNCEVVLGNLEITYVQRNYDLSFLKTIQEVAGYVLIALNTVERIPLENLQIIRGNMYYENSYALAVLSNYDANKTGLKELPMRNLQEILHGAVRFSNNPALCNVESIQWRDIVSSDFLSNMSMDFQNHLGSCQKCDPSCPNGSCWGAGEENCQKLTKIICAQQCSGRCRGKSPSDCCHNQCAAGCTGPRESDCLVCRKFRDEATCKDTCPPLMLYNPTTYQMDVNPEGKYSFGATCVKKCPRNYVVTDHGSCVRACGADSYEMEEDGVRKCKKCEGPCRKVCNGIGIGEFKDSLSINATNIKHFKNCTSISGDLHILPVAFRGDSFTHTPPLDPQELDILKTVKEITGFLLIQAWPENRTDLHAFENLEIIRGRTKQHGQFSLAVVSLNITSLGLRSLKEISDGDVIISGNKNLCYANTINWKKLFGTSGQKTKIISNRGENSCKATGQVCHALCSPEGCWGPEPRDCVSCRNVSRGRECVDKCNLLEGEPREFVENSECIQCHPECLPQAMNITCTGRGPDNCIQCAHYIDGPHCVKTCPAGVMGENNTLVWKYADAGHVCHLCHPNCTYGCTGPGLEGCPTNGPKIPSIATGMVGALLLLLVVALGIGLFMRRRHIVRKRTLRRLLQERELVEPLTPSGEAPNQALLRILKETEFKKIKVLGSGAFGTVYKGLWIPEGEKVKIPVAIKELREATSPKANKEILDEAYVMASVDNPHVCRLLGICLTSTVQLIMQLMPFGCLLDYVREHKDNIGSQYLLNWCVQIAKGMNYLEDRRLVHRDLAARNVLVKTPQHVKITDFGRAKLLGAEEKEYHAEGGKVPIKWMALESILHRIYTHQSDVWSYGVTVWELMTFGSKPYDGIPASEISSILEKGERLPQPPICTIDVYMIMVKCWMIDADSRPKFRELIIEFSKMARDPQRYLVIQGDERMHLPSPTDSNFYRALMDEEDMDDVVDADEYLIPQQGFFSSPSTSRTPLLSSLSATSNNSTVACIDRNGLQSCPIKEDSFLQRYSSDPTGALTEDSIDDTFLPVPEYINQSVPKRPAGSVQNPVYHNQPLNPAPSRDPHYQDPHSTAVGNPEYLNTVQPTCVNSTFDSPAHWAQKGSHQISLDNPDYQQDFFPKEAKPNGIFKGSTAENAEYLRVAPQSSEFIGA
T1 sequence (P00533 whole entry): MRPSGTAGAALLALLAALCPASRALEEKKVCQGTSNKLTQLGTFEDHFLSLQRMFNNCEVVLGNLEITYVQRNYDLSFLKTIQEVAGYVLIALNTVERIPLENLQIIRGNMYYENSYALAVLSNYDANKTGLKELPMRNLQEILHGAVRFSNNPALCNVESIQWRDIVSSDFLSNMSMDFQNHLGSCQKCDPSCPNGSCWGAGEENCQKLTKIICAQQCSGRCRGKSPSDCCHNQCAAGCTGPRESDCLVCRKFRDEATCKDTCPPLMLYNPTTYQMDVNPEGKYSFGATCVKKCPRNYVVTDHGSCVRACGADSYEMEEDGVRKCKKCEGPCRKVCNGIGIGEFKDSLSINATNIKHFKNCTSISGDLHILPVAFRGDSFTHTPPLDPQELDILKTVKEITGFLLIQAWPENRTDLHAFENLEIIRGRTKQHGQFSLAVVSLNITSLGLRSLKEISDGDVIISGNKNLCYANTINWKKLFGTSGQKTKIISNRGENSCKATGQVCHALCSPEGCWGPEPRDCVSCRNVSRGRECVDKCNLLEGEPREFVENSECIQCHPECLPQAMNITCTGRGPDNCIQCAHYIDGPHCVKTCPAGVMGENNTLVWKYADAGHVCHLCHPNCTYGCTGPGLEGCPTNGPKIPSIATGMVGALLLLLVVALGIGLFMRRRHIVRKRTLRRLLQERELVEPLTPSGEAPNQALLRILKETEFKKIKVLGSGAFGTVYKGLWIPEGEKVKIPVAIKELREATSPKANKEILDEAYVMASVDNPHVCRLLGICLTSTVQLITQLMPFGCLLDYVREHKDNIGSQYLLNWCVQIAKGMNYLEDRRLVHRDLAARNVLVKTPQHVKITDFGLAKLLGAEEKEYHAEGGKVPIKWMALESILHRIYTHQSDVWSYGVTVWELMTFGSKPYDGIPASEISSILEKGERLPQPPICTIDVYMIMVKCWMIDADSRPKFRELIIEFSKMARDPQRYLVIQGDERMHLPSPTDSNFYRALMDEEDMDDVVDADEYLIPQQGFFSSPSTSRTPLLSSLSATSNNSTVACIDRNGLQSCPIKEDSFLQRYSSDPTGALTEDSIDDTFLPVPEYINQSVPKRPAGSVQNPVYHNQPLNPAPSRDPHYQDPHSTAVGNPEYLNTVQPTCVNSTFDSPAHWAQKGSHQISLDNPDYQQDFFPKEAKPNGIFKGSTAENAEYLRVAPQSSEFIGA
T4 sequence (P00533 25-1210 L858R limits assumed): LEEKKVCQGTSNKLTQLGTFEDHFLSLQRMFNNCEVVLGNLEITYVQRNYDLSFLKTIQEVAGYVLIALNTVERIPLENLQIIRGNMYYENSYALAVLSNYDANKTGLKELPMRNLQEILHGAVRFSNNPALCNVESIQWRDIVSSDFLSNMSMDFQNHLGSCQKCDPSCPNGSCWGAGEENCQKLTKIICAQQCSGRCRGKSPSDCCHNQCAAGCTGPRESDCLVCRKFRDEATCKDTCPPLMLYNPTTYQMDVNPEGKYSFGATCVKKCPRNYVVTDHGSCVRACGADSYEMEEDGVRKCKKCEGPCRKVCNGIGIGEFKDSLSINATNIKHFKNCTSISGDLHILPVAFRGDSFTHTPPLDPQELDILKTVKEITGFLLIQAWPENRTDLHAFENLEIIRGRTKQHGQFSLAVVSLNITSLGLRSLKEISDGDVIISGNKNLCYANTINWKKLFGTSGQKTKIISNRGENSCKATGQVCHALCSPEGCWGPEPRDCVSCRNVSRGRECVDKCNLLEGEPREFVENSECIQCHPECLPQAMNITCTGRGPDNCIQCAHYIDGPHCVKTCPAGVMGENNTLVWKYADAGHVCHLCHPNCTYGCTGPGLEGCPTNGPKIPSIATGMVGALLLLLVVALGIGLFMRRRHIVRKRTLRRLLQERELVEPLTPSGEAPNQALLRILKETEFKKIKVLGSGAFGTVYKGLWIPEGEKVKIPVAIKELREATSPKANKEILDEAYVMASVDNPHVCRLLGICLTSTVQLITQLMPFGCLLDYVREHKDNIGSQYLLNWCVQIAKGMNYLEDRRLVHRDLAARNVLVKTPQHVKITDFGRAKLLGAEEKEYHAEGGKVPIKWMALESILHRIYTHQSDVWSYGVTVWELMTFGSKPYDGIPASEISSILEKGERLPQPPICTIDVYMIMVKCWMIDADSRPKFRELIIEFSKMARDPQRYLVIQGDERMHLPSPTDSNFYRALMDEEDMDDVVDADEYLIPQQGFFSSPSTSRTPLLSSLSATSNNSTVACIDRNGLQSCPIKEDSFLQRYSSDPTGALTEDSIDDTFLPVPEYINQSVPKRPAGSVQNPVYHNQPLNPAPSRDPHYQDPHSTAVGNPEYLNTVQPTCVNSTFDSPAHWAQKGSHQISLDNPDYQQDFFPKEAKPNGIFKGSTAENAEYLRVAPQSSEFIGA
T5 sequence (P00533 25-1210 T790M limits assumed): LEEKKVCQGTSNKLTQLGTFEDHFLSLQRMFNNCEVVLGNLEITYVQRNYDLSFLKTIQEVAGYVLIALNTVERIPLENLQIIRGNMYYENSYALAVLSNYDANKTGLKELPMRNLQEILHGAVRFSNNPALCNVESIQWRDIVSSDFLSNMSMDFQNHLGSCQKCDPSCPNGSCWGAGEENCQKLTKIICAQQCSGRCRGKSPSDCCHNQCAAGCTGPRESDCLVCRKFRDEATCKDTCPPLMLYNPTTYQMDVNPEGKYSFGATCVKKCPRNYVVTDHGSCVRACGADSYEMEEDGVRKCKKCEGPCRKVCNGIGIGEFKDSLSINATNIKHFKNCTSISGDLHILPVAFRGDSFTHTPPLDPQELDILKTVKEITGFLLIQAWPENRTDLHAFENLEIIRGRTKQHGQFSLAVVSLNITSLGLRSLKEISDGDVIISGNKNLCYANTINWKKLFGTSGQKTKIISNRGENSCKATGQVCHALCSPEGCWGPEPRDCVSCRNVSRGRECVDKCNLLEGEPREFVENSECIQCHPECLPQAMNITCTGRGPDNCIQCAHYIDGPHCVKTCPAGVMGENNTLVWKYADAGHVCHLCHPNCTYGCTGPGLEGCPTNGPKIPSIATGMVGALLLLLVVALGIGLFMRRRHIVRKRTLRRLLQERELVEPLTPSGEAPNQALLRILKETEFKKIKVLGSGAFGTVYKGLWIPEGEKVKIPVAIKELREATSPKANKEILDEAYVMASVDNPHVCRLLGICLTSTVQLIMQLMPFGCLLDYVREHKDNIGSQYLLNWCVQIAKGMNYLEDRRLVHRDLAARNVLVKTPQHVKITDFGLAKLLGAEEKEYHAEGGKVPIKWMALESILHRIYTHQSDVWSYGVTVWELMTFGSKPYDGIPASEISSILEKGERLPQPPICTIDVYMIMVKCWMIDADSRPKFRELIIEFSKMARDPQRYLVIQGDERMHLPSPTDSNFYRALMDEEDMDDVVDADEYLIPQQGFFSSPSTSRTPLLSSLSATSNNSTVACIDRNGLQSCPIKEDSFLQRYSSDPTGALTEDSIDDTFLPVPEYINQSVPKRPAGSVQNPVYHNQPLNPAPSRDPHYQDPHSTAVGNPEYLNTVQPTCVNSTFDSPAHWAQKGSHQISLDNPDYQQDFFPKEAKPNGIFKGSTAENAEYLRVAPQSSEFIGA

SMILES	IC50 [1] [nM]	IC50 [2] [µM]	IC50 [3] [nM]	IC50 [4] [nM]	IC50 [5] [nM]	IC50 [6] [nM]	IC50 [7] [µM]	IC50 [8] [nM]	IC50 [9] [nM]	IC50 [10] [nM]	also measured
C=CC(=O)Nc1cccc(N2C(=O)N(c3ccc(Oc4ccccc4)cc3)Cc3cnc(Nc4ccc(N5CCN(C)CC5)cc4OC)nc32)c1	1.52	> 10	3.57	2.31	1.66	2.03	1.77				
C=CC(=O)Nc1cccc(N2C(=O)N(C)Cc3cnc(Nc4ccc(N5CCN(C)CC5)cc4OC)nc32)c1	1.16	> 10	3.14	1.21	1.08	6.56	15.9	47	18	750	
C=CC(=O)Nc1cccc(N2C(=O)N(C)Cc3cnc(Nc4ccc(N5CCOCC5)cc4OC)nc32)c1	16.4	> 10	28.9	12.7	10.3	60.3	10.5	150	130	> 10000	
C=CC(=O)Nc1cccc(N2C(=O)N(C)Cc3cnc(NC)nc32)c1	929	> 10	> 1000	837	> 1000	> 1000	> 20	20100	6920	> 10000	
C=CC(=O)Nc1cccc(N2C(=O)N(C)Cc3cnc(Nc4ccc(N5CCN(C)CC5)cc4OC(C)C)nc32)c1	8.81	> 10	36.3	13.5	13.7	39.9	11.7	230	27	2110	
C=CC(=O)Nc1cc2c(Nc3ccc(F)c(Cl)c3)ncnc2cc1OCCCN1CCOCC1 [CANERTINIB]									1		
C=CC(=O)Nc1cccc(N2C(=O)N(c3ccc(OCc4ccccc4)cc3)Cc3cnc(Nc4ccc(N5CCN(C)CC5)cc4OC)nc32)c1	1.67	2.79	6.31	2.56	2.42	2.43	2.47				
C=CC(=O)Nc1cccc(N2C(=O)N(c3ccc(-c4ccccc4)cc3)Cc3cnc(Nc4ccc(N5CCN(C)CC5)cc4OC)nc32)c1	1.41	3.69	4.64	3.43	1.67	5.24	2.27				
C=CC(=O)Nc1cccc(N2C(=O)N(C(C)C)Cc3cnc(Nc4ccc(N5CCN(C)CC5)cc4OC)nc32)c1	0.38	> 10	4.42	0.46	0.45		8.42	58	4	820	
C=CC(=O)Nc1cccc(N2C(=O)N(C)Cc3cnc(Nc4ccc(N5CCCN(C)CC5)cc4OC)nc32)c1	1.47	> 10	5.17	2.75	2.11	11	> 20	720	73	2150	
C=CC(=O)Nc1cccc(N2C(=O)N(c3ccccc3)Cc3cnc(Nc4ccc(N5CCN(C)CC5)cc4OC)nc32)c1	0.3	4.02	0.98	0.93	0.46	0.51	2.8				Activity [11]: Active; Activity [12]: Active; Activity [13]: Active; Activity [14]: Active; Activity [15]: Active; Activity [16]: Active; Activity [17]: Active; inhibition [18]: Dose-dependent effect; Activity [19]: Non-toxic; Activity [20]: Active; Activity [21]: Active; Activity [22]: Active; Activity [23]: Active; Activity [24]: Active
C=CC(=O)Nc1cccc(N2C(=O)N(C)Cc3cnc(Nc4ccc(N(C)C)cc4OC)nc32)c1	4.99	> 10	11.5	6.22	4.95	24.9	> 20	540	740	5620	
C=CC(=O)Nc1cccc(N2C(=O)N(C)Cc3cnc(Nc4ccccc4)nc32)c1	6.95	> 10	28.3	12.1	10.9	45.7	18	170	44	6900	
C=CC(=O)Nc1cccc(N2C(=O)N(C)Cc3cnc(Nc4ccc(N5CCC(N(C)C)CC5)cc4OC)nc32)c1	3.52	> 10	5.2	2.83	2.41	9.52	14.5	530	150	1390	
C=CC(=O)Nc1cccc(N2C(=O)N(C)Cc3cnc(Nc4ccc(N5CCCCC5)cc4OC)nc32)c1	29.5	> 10	36.4	15.4	10.4	95.7	12	610	170	5060	
C=CC(=O)Nc1cccc(N2C(=O)N(C)Cc3cnc(Nc4ccc(N5CCN(C)CC5)cc4F)nc32)c1	> 1000	7.18	> 1000	> 1000	> 1000	> 1000	11.1	8460	5010	> 10000	
C=CC(=O)Nc1cccc(Oc2nc(Nc3ccc(N4CCN(C)CC4)cc3OC)ncc2Cl)c1		2.73					5.31	48	7	1390	
C=CC(=O)Nc1cccc(N2C(=O)N(C)Cc3cnc(Nc4ccc(N5CCN(C)CC5)cc4C)nc32)c1	1.95	> 10	4.18	1.31	1.21	9.37	11.9	200	31	990	
C=CC(=O)Nc1cccc(N2C(=O)N(C)Cc3cnc(Nc4ccc(N5CCN(C)CC5)cc4)nc32)c1	0.43	7.56	1.19	0.56	0.53	1.66	11.3	45	14	550	
CCC(=O)Nc1cccc(N2C(=O)N(C)Cc3cnc(Nc4ccc(N5CCN(C)CC5)cc4OC)nc32)c1	> 1000	> 10	> 1000	> 1000	> 1000	> 1000	> 30	> 20000		> 10000	Kd [25]: 850 nM; Kd [26]: 1100 nM; Kd [27]: 1600 nM; Kd [28]: 1400 nM; Kd [29]: 560 nM
C=CC(=O)Nc1cccc(N2C(=O)N(C)Cc3cnc(Nc4ccc(N5CCN(C)CC5)cc4OCC)nc32)c1	4.41	> 10	7.1	3.02	2.68	12.7	10.3	103	14	1080	
COc1cc(N2CCN(C)CC2)ccc1Nc1ncc2c(n1)N(c1cccc(N)c1)C(=O)N(C)C2	> 1000	> 10	> 1000	> 1000	> 1000	> 1000	11.2	> 20000	4890	> 10000	

Reference: ChEMBL document CHEMBL2029259, “Design, synthesis, and biological evaluation of novel conformationally constrained inhibitors targeting epidermal growth factor receptor threonine⁷⁹⁰ → methionine⁷⁹⁰ mutant” (J Med Chem, 2012)
